ABHD4 inh: ABHD4 inhibitors, primary screen, biochemical, fluorescence polarization, mouse | (Lyso)-N-acylphosphatidylethanolamine lipase (Mus musculus), Q8VD66 | purified mABHD4, FP-Rh probe fluorescence polarization | inhibition, % at 8.92 µM | 370,000 compounds, 0.54% hits;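 active = inhibition exceeding the mean over every tested compound plus 3 SD, cut at about 30% in these data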
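Test system: mouse ABHD4 enzyme, wild type. Reagent: FP-Rh fluorescent activity-based probe, added after compound pre-incubation. Timing: pre-incubation 45 min, probe exposure 60 min, at 25 °C. Technique: FP readout, ex 525 nm / em 598 nm. Benchmarks: high control S159A mutant with DMSO, low control median of compound wells.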
PRMT1 FP inh: PRMT1 methyltransferase inhibitors, primary screen, biochemical, fluorescence polarization. recombinant PRMT1, activity-based probe fluorescence polarization. 370,000 compounds, 1.3% hits. AID 652257, 2013. inhibition, % at 2.79 µM. Protein arginine N-methyltransferase 1 (Homo sapiens), Q99873;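 active = inhibition above about 21% made by adding two undisclosed values, limit read from the data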
TCR-CD3 inh: inhibitors of human TCR-CD3 interaction, primary screen, biochemical, fluorescence, TAMRA-labeled TCR probe | 360,000 compounds, 0.37% hits | AID 651800, 2012 | inhibition, % at 9.4 µM; in the data active = inhibition above about 19%;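 also: recombinant mutant TCR 2C K166C tagged with TAMRA read by polarization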
HTRA1 inh: HTRA1 serine protease inhibitors, primary screen, biochemical, fluorescence polarization, HTS; 340,000 compounds, 0.5% hits; inhibition, % at 5.96 µM; recombinant HTRA1, FP-rhodamine activity-based probe; in the data active = inhibition above about 36%
ATG4B inhibitor: ATG4B protease inhibitors, primary screen, biochemical, fluorescence, uHTS; ATG4B cleavage of LC3-PLA2, NBD-HPC fluorescence, 1 h; inhibition, % at 8.33 µM; 340,000 compounds, 0.51% hits; in the data active = inhibition above about 40%
Target sequence (Q9Y4P1 whole entry, looked up): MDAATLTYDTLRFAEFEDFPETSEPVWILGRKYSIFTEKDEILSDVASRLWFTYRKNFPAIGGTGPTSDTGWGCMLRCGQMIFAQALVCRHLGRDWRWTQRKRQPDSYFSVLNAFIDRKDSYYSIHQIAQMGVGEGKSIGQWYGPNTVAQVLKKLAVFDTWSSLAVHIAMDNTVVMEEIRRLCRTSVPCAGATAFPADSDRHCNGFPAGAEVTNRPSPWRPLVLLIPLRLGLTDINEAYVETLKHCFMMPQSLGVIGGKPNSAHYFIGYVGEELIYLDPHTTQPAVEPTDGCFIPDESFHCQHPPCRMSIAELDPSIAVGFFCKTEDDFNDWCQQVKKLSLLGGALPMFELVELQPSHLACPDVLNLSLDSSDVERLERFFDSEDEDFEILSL
SIAE inh: human SIAE inhibitors, primary screen, biochemical, fluorescence polarization, FP-Rh probe, 1536-well HTS | Sialate O-acetylesterase (Homo sapiens), Q9HAT2 | SIAE FP-Rh probe binding | inhibition, % at 9.66 µM | 370,000 compounds, 0.69% hits;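 active = inhibition above a cutoff: mean of compounds within the control limits plus 3 SD of those, cut at about 17% in these data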
PRMT1 confirm: PRMT1 methyltransferase inhibitors, confirmation, biochemical, fluorescence polarization, triplicate; recombinant His-PRMT1, activity-based probe fluorescence polarization; inhibition, % at 2.79 µM; shares compounds with PRMT1 FP inh; 3,300 compounds, 42% hits;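 active = mean inhibition across replicates above the hit cutoff derived for the earlier primary screen, cut at about 22% in these data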
A number is an active result; – = inactive; · = no result given. Sampled rows, rich in hits. Any-hit rate of the full collection: about 2.9%.

SMILES	ABHD4 inh	PRMT1 FP inh	TCR-CD3 inh	HTRA1 inh	ATG4B inhibitor	SIAE inh	PRMT1 confirm
Cc1cc(=O)[nH]c(SCC(=O)Nc2cccc(C)c2C)n1	–	–	·	·	·	–	·
COc1cc(Br)cc(/C=N/NC(=O)Cc2ccccc2)c1O	–	–	–	–	–	–	·
CCOC(=S)SCc1cn2ccc(C)cc2n1	–	42	–	–	–	–	26
NC(=O)NC(=O)CC1S/C(=N/N=C2\CSC(=O)N2)NC1=O (centres undefined)	–	45.2	–	–	–	–	33.2
COC(=O)C[C@H]1CC[C@@H]2[C@H](COc3ccc(NC(=O)c4cnccn4)cc3C(=O)N2C)O1	–	–	·	·	·	–	·
Cc1ccccc1C(=O)NC1CCCCN(Cc2ccc(Cl)cc2)C1=O (centres undefined)	–	–	·	·	·	–	·
O=C(COc1cccc2c1CCNC2=O)Nc1ccc(Cl)cc1	–	–	–	–	–	–	·
COc1ncccc1-c1cnc2cccnn12	–	–	–	·	·	–	·
O=C(NN1C(=O)/C(=C\c2ccc(O)c([N+](=O)[O-])c2)SC1=S)c1ccccc1Cl	–	–	–	–	–	–	·
Cc1ccc(SC(CC(=O)c2ccc(F)cc2)C(=O)O)cc1 (centres undefined)	–	81.9	–	–	–	–	79.0
Cc1cccc(C)c1NC(=O)[C@@H]1CC(=O)O[C@@H]1c1ccccc1	–	–	·	·	·	–	·
CCCCOCCCNC(=O)C[C@H]1C(=O)N(CCCOC)C2=CCCCC[C@]21C(=O)OC	–	–	·	·	·	–	·
C=CCN=C1NC(CCc2ccccc2)C(C(=O)OC)=C(C)N1Cc1cccc(C(F)(F)F)c1 (centres undefined)	–	–	–	·	·	–	·
Cc1cccc(Cn2c(C(=O)OC(C)C)cc3c2ccn3C)c1	–	36.0	–	–	–	–	–
O=C1CCSc2c1ccc1ccccc21	–	29	–	–	–	–	–
COc1ccc(-c2cn(-c3ccccc3)nc2CO)cc1	–	–	–	–	–	–	·
O=S(=O)(CC1NCc2ccccc21)NC1CCCC1 (centres undefined)	–	–	·	·	·	–	·
COc1cc(C(c2nnnn2C(C)(C)C)N2CCN(c3nc4ccccc4s3)CC2)ccc1O (centres undefined)	–	44.1	–	–	–	–	31.2
COc1ccc(N/C=C2/Sc3ccccc3NC2=O)cc1	–	32.5	–	–	–	–	30.3
Nc1c(C(=O)C2CC2)sc2nc(-c3ccccc3)cc(C(F)(F)F)c12	–	–	–	–	–	–	·
O=C(CCN1C(=O)/C(=C/c2ccco2)SC1=S)Nc1ccc(C(=O)O)c(O)c1	–	39.0	–	–	–	–	30.2
Cc1cc(=O)[nH]c(SCn2nnc3ccccc3c2=O)n1	–	31	–	–	–	–	–
O=c1[nH]sc2ccccc12	–	72.3	–	–	–	–	85.6
Cc1nnc2n(c1=O)N=C(c1ccc(Cl)cc1)CS2	–	56	–	–	–	–	57
COc1ccc(CCNCC(O)COc2cccc(C)c2)cc1OC (centres undefined)	–	–	·	·	·	–	·
SMILES	ABHD4 inh	PRMT1 FP inh	TCR-CD3 inh	HTRA1 inh	ATG4B inhibitor	SIAE inh	PRMT1 confirm
COc1ccccc1NC(CC(=O)c1ccccc1)C(=O)OCC(=O)c1ccc(F)cc1 (centres undefined)	–	35.3	–	–	–	–	–
Cc1ccc2nc(-c3ccc(NC(=O)CSc4nnc(-c5cccc(Cl)c5)n4Cc4ccco4)cc3)sc2c1	–	47.1	·	·	·	–	–
COC(=O)c1ccc(-n2c(C)cc(C(=O)CSc3cccc[n+]3[O-])c2C)cc1	–	–	–	–	–	–	·
CCOC(=O)CC(=O)CSc1nc(-c2cccnc2)ccc1C#N	–	56	–	–	–	–	–
S=c1[nH]nc(-c2n[nH]c3c2CCC3)n1N=Cc1c2ccccc2cc2ccccc12	–	50	·	·	·	–	49
COC(=O)[C@@]1(Cc2ccccc2)[C@H]2C(=O)N(C)C(=O)[C@H]2[C@H]2CN=C(SCC(=O)c3ccccc3)N21	–	45	–	–	–	–	33
O=C(CC(Nc1cccc(Cl)c1Cl)C(=O)O)c1ccccc1 (centres undefined)	–	29.2	–	–	–	–	–
Cc1c(Cc2ccccc2)sc(NC(=O)Cc2ccccc2)c1C(N)=O	–	28.7	–	–	–	–	–
O=C1O[C@@H](c2ccccc2)C[C@@H](O)C(=O)CCCc2ccccc21	–	–	–	·	·	–	·
Cc1ccc(/C=N/N2CCN(Cc3cccc4ccccc34)CC2)o1	–	26	–	–	–	–	–
COC(=O)c1ccc(-n2c(C)cc(C(=O)CSc3ccc(NC(C)=O)cc3)c2C)cc1	–	50	–	–	–	–	30
COc1cccc(CNC(=O)CCCN2C(=O)COc3ccc(C)cc32)c1OC	–	–	·	·	·	–	·
COc1ccc(C2C(C(=O)Nc3ccc(F)cc3)CCC(=O)N2c2ccc(OC)cc2)cc1 (centres undefined)	–	–	·	·	·	–	·
CCCS(=O)(=O)N1CCCC(C(=O)NCCCN(C)Cc2ccccc2)C1 (centres undefined)	–	–	–	–	–	–	·
Cc1ccc(-c2ccccc2)n1-c1cccc(C(=O)O)c1	–	62.1	–	–	–	–	–
COc1cc2nc(Nc3ccc(C)c(C)c3)nc(N)c2cc1OC	–	–	–	–	–	–	·
O=C(N/N=C/c1ccc([N+](=O)[O-])cc1)c1cccs1	–	–	–	·	–	–	·
CCn1c(SCC(=O)Nc2ccc3c(c2)c2ccccc2n3CC)nnc1-c1ccco1	–	43	–	–	–	–	26
